High-throughput results: PubChem, several laboratories
Hits are enriched below; roughly 2.1% of the tested compounds scored in any of these assays.
Yeast lifespan up: yeast lifespan extension | S. cerevisiae growth with nicotinamide, OD615; deaD strain in restrictive glucose medium | inhibition of the nicotinamide effect, % at 10 µM | 0.68% of 130,000 active;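 active = inhibition above a set limit, placed 3 SD over the median of all compounds, cut at about 26% in these data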;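 also: 0% = nicotinamide-treated wells and 100% = cells grown without nicotinamide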
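System: DeaD-strain S. cerevisiae / Buffer or medium: CSMM-D, restrictive glucose (dextrose) synthetic minimal medium / Probe or stimulus: nicotinamide, 1.5 mM, co-present with compound / Compound: one concentration, 10 µM, DMSO 0.25% / Incubation: 48 h compound exposure at 30 °C, humidified / Technique: optical density (absorbance) at 615 nm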
MRP-1 activ: MRP-1 activation. H69AR cells + doxorubicin, viability rescue, CellTiter-Glo. viability increase, % at 10 µM. 0.61% of 140,000 active. AID 799;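 active = viability gain under doxorubicin at or above a set limit, the compound median plus 3 SD, cut at about 4.7% in these data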;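 also: MRP-1 overexpressing cells given doxorubicin 25 µM after compound pretreatment; 18-22 h compound pretreatment then 72 h with doxorubicin before readout; 0% = doxorubicin-only wells and 100% = vehicle-treated cells without doxorubicin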
MRP reversal: compounds reversing MRP-mediated drug resistance. H69AR cells + 2 uM doxorubicin, CellTiter-Glo, 72 h. differential viability (reversal), % at 10 µM. 0.04% of 85,000 active. AID 602;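 active = viability drop by adding the cancer drug above about 55%, with treated viability meeting a 40% cutoff, limit read from the data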;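 also: viability without doxorubicin minus viability with 2 µM doxorubicin for each compound; larger differential means the compound sensitizes cells more to doxorubicin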
Phagocytosis inh: inhibitors of macrophage phagocytosis. inhibition, % at 5 µM. 0.07% of 110,000 active. J774A.1 macrophage IgG-bead phagocytosis, imaging;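 active = inhibition above the mean of the plate negative controls plus 5 SD, cut at about 13% in these data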;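 also: phagocytic index as fraction of beads internalized from green versus red external bead signal; plate controls were DMSO negative control for no effect and cytochalasin-D positive control for full effect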
BB579 growth dn: chemicals that inhibit yeast BB579 growth in restrictive medium (lifespan-shortening candidates). S. cerevisiae BB579 growth, OD615, 48 h. 0.51% of 140,000 active. inhibition, % at 10 µM;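 active = inhibition above a set limit, 3 SD over the mean compound inhibition, cut at about 44% in these data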
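Test system: DeaD yeast strain BB579 / Buffer or medium: restrictive glucose-based CSMM-D medium / Doses: single 10 µM dose / Schedule: 4 h cell preincubation, 48 h compound exposure, 30 °C humidified / Technique: culture absorbance at 615 nm / Controls: amphotericin B positive control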
sdo1 growth: restores growth of sdo1-depleted yeast; 0.21% of 140,000 active; AID 817; z-score at 10 µM; S. cerevisiae sdo1-depleted JHY4D growth rescue, OD600 30 h; active compounds read high; pdr5 snq2 efflux-pump mutant strain;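 active = z-score above 3 at both the 24 hr and the 30 hr optical density reads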;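 also: z-score against mean and SD of all compound wells on the same plate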
* = called active by the depositor; nt = no result shown.

SMILES | Yeast lifespan up | MRP-1 activ | MRP reversal | Phagocytosis inh | BB579 growth dn | sdo1 growth
O=C1C(=O)N(CCN2CCOCC2)C(c2ccccn2)/C1=C(/O)c1ccccc1 (configuration not stated) | 26.0* | -0.7 | -50.4 | -3.0 | -24.9 | 0.28
COc1ccc(N(CC(=O)O)S(=O)(=O)c2ccc(OC)c(OC)c2)cc1 | 29.3* | -0.8 | 7.9 | -1.1 | -22.8 | -0.33
Cc1ccc(O)c(-c2cc(-c3cccc(F)c3)n[nH]2)c1 | -12.8 | -5.2 | 0.6 | -2.3 | 99.1* | -2.18
O=C(O)/C=C/C(=O)Nc1ccccc1-c1ccccc1 | -1.4 | 2.8 | nt | nt | -1.1 | 0.04
Cc1ccc(-c2nc3ccccc3o2)cc1NC(=S)NC(=O)c1cc2ccccc2o1 | -3.0 | -6.1 | nt | -16.0 | -15.2 | -0.81
COc1ccc(OCc2nc3ccc(S(=O)(=O)Nc4ccccc4Cl)cc3[nH]2)cc1 | 4.6 | 6.0* | nt | -8.3 | -15.0 | -0.97
C/C=C(\C)c1nnc(NC(=O)c2ccco2)s1 | -11.8 | -0.4 | -6.7 | 0.9 | -69.1 | 0.13
Cc1ccccc1NC(=S)c1nc2ccccc2[nH]1 | -6.0 | -3.9 | nt | 2.1 | 49.7* | -0.86
CCN(CC)S(=O)(=O)c1ccc2c(c1)c(=O)c(C(=O)N1CCOCC1)cn2C | -7.1 | -1.2 | 12.2 | -2.1 | -12.1 | 0.05
Cc1nn(-c2c(Cl)cc(Cl)cc2Cl)c(=O)c2ccccc12 | 48.7* | -2.3 | -20.9 | 0.8 | -5.8 | -1.09
Cc1ccc(-c2cc(-c3ccccc3C)[nH]n2)c(O)c1 | nt | -3.0 | -1.6 | nt | 100.0* | -2.54
O=C(O)CCC(=O)N1CCN(c2nc(-c3ccccc3Cl)c3cc(Br)ccc3n2)CC1 | -15.9 | -1.7 | -1.5 | nt | 99.2* | -1.52
CCNc1nc(Oc2ccc(=O)n(-c3ccccc3)n2)nc(N(C)C)n1 | -12.9 | -2.9 | 12.8 | -1.3 | -25.2 | 1.27
O=C(COc1ccc(S(=O)(=O)NCc2ccccc2)cc1Cl)NCC1CCCO1 (configuration not stated) | -6.3 | -4.0 | -12.1 | -1.2 | -20.1 | 0.49
O=C(NCc1ccccn1)c1cn(CCc2ccccc2)nn1 | -2.5 | -0.5 | 57.0* | -0.3 | -36.9 | 0.67
CCCCC(c1nnnn1CC1CCCO1)N1CCN(c2nc3ccccc3s2)CC1 (configuration not stated) | 72.8* | -1.7 | 8.0 | -0.4 | -36.3 | -1.36
COc1cccc(NC(=O)N[C@@H](Cc2ccccc2)C(=O)O)c1 | 8.2 | 0.2 | 7.9 | -0.5 | -24.1 | 0.79
CC(C)NS(=O)(=O)c1cc(C(=O)O)ccc1Cl | 26.5* | -2.9 | nt | -3.8 | -24.0 | 1.72
CCOc1ccc(N/N=C(/C#N)C(N)=O)cc1 | -7.9 | -1.8 | nt | nt | 96.8* | -1.43
COc1ccc(C2C(=O)c3ccccc3C2=O)cc1 | 31.9* | -2.4 | nt | nt | -28.4 | -0.14
COC(=O)N/N=C/c1ccc(-c2cc(Cl)ccc2Cl)o1 | -4.5 | 4.9* | nt | -13.7 | -20.9 | -1.59
c1ccc(Cn2nnnc2-c2ccco2)cc1 | -13.3 | -1.4 | 8.2 | -0.4 | -46.5 | -0.08
C/C(Cl)=C/Cn1c(SCC(C)C)nc2c1c(=O)[nH]c(=O)n2C | nt | nt | 2.8 | 0.7 | nt | nt
Cc1nn(Cc2ccccc2)c(C)c1NC(=O)c1cc(-c2cccs2)on1 | -11.7 | 4.8* | 1.8 | -1.5 | -2.4 | -1.3
CCCCCCCCCCn1c2c(c(=N)c3c1CCC3)CCC2 | -28.6 | -6.9 | 1.0 | nt | 98.5* | -2.3
SMILES | Yeast lifespan up | MRP-1 activ | MRP reversal | Phagocytosis inh | BB579 growth dn | sdo1 growth
O=[N+]([O-])c1ccc(O)c(/C=N/n2cnc3ccccc32)c1 | -6.4 | 5.2* | nt | -13.9 | -22.9 | -0.51
Nc1cc(=O)[nH]c(SCC(=O)Nc2ccc(F)c(Cl)c2)n1 | -9.2 | 0.4 | 10.3 | 0.1 | -49.9 | 0.98
C#CCSc1nnc(-c2ccc(C)cc2)o1 | nt | -5.0 | -13.8 | nt | -29.9 | 1.14
CCc1cc(-c2n[nH]c(=S)n2Cc2ccccc2)cs1 | -14.2 | -1.8 | nt | nt | -24.1 | -1.04
O=C1SC(SC(=Nc2ccccc2)Nc2ccccc2)C(=O)N1c1ccccc1 (configuration not stated) | 33.7* | -2.3 | nt | -1.9 | -8.7 | -1.16
CCCCC1CCC(C(=O)NCc2ccc3c(c2)OCO3)CC1 (configuration not stated) | -3.7 | -0.4 | 0.7 | -1.5 | -14.4 | -0.81
O=C(Nc1nnc(SCc2ccc(Cl)cc2)s1)C1CCCO1 (configuration not stated) | -19.7 | -1.0 | 1.2 | 0.4 | -25.5 | -0.94
COc1ccc(NC(=O)Nc2c(C)n(C)n(-c3ccccc3)c2=O)cc1 | -11.5 | 0.1 | -1.8 | -0.7 | -32.3 | 0.82
CCOC(=O)Cc1csc(SCc2nc3ccccc3c(=O)[nH]2)n1 | -29.8 | -2.2 | 13.6 | nt | -28.9 | -0.1
COc1ccc(NCc2ccc([N+](=O)[O-])s2)cc1 | 21.9 | -5.8 | nt | -4.3 | 27.0 | 0.1
CN(c1ccccc1)c1nc(-n2ccnc2)nc(-n2ccnc2)n1 | -32.3 | -4.5 | -22.8 | nt | -61.1 | -2.36
COC(=O)C1=C(C(=O)OC)C(c2ccccc2O)c2sc(=O)[nH]c2S1 (configuration not stated) | 45.3* | -1.7 | nt | 8.7 | -44.0 | -0.62
Oc1c(C=C2N=c3ccccc3=N2)sc(=S)n1-c1ccc(F)cc1 | 3.1 | 9.2* | nt | -10.5 | -34.1 | -0.24
CCCCc1cc(=O)oc2cc(C)c(CN3CCCC3)c(O)c12 | 46.2 | -0.1 | -3.7 | nt | -45.1 | -0.3
COc1ccc(CNC(=S)NCc2ccc(OC(C)C)cc2)cc1 | 2.1 | 0.1 | nt | -3.5 | -1.9 | -0.76
S=C(Nc1ccc2cn[nH]c2c1)Nc1ccccc1Cl | 37.1* | -2.5 | nt | 0.8 | -3.9 | -0.52
COc1ccc(OC)c(NC(=O)c2cc3ccccc3o2)c1 | -3.3 | -2.2 | -7.9 | 1.6 | -14.8 | -0.31
O=C(CN1CCC(n2nnc3cc(C(F)(F)F)ccc32)CC1)N1CCc2ccccc21 | 39.6* | -1.5 | 6.8 | -0.5 | -28.9 | -0.16
O=C1ON=C(c2ccccc2)/C1=C/c1ccc(-c2ccccc2[N+](=O)[O-])o1 | 42.4* | -5.1 | nt | -4.1 | 22.2 | -1.23
COc1cc(NC2c3ccccc3C(=O)N2c2ccc(C)cn2)cc(OC)c1OC (configuration not stated) | 26.6* | -1.2 | 5.8 | 0.9 | -37.8 | -0.85
Fc1cccc2sc(Nc3nnc(-c4ccccc4)o3)nc12 | 60.0* | -3.3 | -12.5 | nt | -40.5 | 0.78
CCCC(=O)Nc1ccccc1Sc1ncnc2scc(-c3ccccc3)c12 | 43.9* | -3.1 | nt | -2.1 | -28.2 | -1.43
CC(C)n1c(NCc2cccs2)nc2ccccc21 | -7.4 | -0.5 | 31.8 | 8.3 | -30.4 | 0.87
CCOC(=O)c1ccc(NC(=O)C(C)N2C(=O)c3ccccc3C2=O)cc1 (configuration not stated) | 27.2* | 0.8 | -3.4 | -0.8 | -54.5 | 0.86
COCCOC(=O)/C(=C/c1ccc(OC(=O)c2ccccc2)cc1)C(C)=O | 38.9* | 3.0 | nt | -2.4 | -43.6 | -0.97
